Experiment [1] addresses Sodium-dependent dopamine transporter (Homo sapiens, UniProt Q01959). The experiment is described as follows: Binding affinity for dopamine transporter expressed in […] cells. The class given is cell-based. The procedure, abridged:
(§1)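 Membranes from confluent pig kidney LLC-PK₁ cells stably expressing the respective transporter, homogenized and pelleted, 30–40 μg protein. Incubated with 0.4 nM [¹²⁵I]IPT or [¹²⁵I]IDAM and 8–10 competitor concentrations (10⁻¹⁰ to 10⁻⁵ M) in 50 mM Tris-HCl pH 7.4, 120 mM NaCl, 0.1% BSA, 1 h at room temperature. Nonspecific binding was defined with 10 μM CFT for IPT and 1 μM IDAM for IDAM. Filtration, gamma counting, nonlinear regression for Ki.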

The target in experiment [2] is Sodium-dependent serotonin transporter (Homo sapiens, UniProt P31645). As to the kind of experiment: Binding affinity for serotonin transporter expressed in […] cells. The class given is cell-based. The procedure, abridged:
as §1

Sodium-dependent dopamine transporter, sequence (Q01959 whole entry): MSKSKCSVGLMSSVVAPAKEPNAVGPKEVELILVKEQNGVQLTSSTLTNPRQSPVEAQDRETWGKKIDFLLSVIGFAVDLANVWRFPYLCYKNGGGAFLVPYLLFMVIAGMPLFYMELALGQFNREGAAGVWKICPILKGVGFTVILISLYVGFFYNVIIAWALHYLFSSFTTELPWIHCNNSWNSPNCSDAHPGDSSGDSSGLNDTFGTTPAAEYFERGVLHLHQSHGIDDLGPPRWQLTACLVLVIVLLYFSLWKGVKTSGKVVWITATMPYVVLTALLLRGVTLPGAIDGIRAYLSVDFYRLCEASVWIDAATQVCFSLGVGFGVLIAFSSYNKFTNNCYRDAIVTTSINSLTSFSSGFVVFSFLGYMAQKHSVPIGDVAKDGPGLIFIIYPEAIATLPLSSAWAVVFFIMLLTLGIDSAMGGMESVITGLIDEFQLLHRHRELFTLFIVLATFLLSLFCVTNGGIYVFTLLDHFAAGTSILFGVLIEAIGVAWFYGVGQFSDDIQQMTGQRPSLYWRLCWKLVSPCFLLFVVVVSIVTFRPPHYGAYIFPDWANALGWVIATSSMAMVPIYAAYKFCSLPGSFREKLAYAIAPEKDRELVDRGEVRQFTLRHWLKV
Sodium-dependent serotonin transporter, sequence (P31645 whole entry): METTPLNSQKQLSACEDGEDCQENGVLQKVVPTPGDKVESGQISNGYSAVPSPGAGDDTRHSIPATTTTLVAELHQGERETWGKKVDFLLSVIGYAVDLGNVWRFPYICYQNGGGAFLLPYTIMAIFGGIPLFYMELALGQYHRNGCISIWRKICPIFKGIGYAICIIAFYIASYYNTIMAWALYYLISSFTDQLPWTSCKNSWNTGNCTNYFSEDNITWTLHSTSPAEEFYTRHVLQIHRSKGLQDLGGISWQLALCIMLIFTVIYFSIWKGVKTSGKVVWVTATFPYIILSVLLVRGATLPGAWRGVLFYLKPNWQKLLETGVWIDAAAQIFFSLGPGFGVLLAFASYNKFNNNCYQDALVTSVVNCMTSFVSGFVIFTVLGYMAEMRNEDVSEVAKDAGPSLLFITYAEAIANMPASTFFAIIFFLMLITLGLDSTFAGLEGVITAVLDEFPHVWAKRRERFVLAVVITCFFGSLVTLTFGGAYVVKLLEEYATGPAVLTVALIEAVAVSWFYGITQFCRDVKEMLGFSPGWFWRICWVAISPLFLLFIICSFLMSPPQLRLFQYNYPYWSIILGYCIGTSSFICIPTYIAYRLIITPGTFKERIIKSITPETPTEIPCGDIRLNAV

Broadly, the Ki is the equilibrium dissociation constant of an inhibitor or competing ligand from its target. Lower therefore signals a stronger hold on the target. As to `CN(C)Cc1ccccc1Sc1ccc(I)cc1CO`, the Ki is over 1000 nM in experiment [1] and 0.09 nM in experiment [2].

With `CN(C)Cc1ccccc1Oc1ccc(I)cc1CO`, the Ki in experiment [1] is over 1000 nM; in experiment [2] it was 0.12 nM.

On to `CN(C)Cc1ccccc1Cc1ccc(I)cc1N`, for which the figures for the Ki in experiment [1] and in experiment [2] were over 1000 nM and 48.6 nM, respectively.

With `CN(C)Cc1ccccc1Sc1ccc(I)cc1N`, the inhibition constant Ki in experiment [1] is 840 nM; in experiment [2] it was 0.01 nM.

Turning to `CN(C)Cc1ccccc1Sc1ccc(C#N)cc1N` [DASB], the Ki in experiment [1] was over 1000 nM.

The compound `CNCCC(Oc1ccccc1OC)c1ccccc1` (stereo not given) [NISOXETINE] came in with a Ki in experiment [2] of […].

The values are drawn from ChEMBL document CHEMBL1137220, “2-(2-(dimethylaminomethyl)phenoxy)-5-iodophenylamine: an improved serotonin transporter imaging agent” (J Med Chem, 2004).
